# Laboratory results: ChEMBL document CHEMBL1127304, “The discovery of novel, structurally diverse protein kinase C agonists through computer 3D-database pharmacophore search. Molecular modeling studies” (J Med Chem, 1994)
# Molecular target: T1, Protein kinase C alpha type (Homo sapiens, UniProt P17252)
# Experiment: (§1) Binding affinity with protein kinase C (PK-C) alpha bound to labeled [20-3H]-PDBU at a conc of 30 ug/mL
# Method in brief: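 Competitive displacement of [20-³H]phorbol 12,13-dibutyrate bound to PK-C α, with each ligand at a single concentration of 30 μg/mL in media. The read-out is percent inhibition of bound [³H]PDBU.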
row,Compound,inhibition [%]
1,CC(=O)O[C@@H]1CC2C(C)(C)C(=O)C=CC2(C)C2CCC3(C)C(=CCC3C(CO)CCC(O)C(=O)C(C)(C)O)C21 (stereo partly specified),27
2,O=C1c2c(NCCCNCCO)cccc2C(=O)c2c(NCCCNCCO)ccc(O)c21,30
3,O=C1c2cccc(O)c2C(=O)c2c(OCCN(CCO)Cc3ccccc3)ccc(O)c21,34
4,O=C1c2cccc(O)c2C(=O)c2c(OCCN(CCO)Cc3ccccc3)cccc21,25
5,CC(=O)C(C(=O)CCSCCO)C(SCCO)c1ccc(Cl)c(Cl)c1 (stereo unspecified),30
6,COc1cccc2c1C(=O)c1c(O)c3c(c(O)c1C2=O)C[C@@](O)(/C(CO)=N/NC(=O)c1ccc(Cl)c(Cl)c1)C[C@@H]3OC1CC(N)C(O)C(C)O1 (stereo partly specified),30

# Molecular target: T1, Protein kinase C alpha type
# Experiment: as §1
row,Compound,Ki [µM]
1,C[C@]12C/C(=C/N(CCO)CCO)C(=O)C[C@@H]1CC[C@@H]1[C@@H]2CC[C@]2(C)[C@@H](O)CC[C@@H]12,16.1
2,CC(=O)OC[C@@]1(C)C(OC(C)=O)CC[C@]2(C)[C@H](CC(OC(C)=O)C3=CCOC3=O)[C@](C)(CO)CC[C@H]21 (stereo partly specified),37.7
3,O=C(OCC(O)C(OC(=O)c1ccccc1)C(CO)OC(=O)c1ccccc1)c1ccccc1 (stereo unspecified),12.9
4,O=C1c2ccccc2C(=O)c2c(Nc3cccc(S(=O)(=O)N(CCO)CCO)c3)ccc(O)c21,26.6
5,O=C1c2ccccc2C(=O)c2c(Nc3ccc(S(=O)(=O)N(CCO)CCO)cc3)ccc(O)c21,7.8
